3 molecules from PubChem BioAssay AID540281 (Sanford-Burnham Center for Chemical Genomics, 2011) can be followed below.

Among all 2,500 compounds or so, about 1,500 (60%) were called active.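 How the source made its calls: active means inhibition of at least 30% at 20 µM; inactive means the rest.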 So high a share suggests a set chosen from earlier hits. The full list was thinned out, with actives kept by preference.

As usually defined, the inhibition is how much of the control response was suppressed.

Carboxy-terminal domain RNA polymerase II polypeptide A small phosphatase 1 (Homo sapiens), sequence (Q9GZU7 76-261 limits assumed): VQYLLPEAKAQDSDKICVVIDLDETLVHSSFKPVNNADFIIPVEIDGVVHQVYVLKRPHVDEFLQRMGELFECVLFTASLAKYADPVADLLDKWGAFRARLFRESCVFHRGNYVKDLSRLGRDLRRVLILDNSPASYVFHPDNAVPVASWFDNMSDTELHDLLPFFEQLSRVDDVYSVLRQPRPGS

This experiment concerns the target Carboxy-terminal domain RNA polymerase II polypeptide A small phosphatase 1 (Homo sapiens) (UniProt Q9GZU7). Put plainly: SCP1 dephosphorylation blockade at one dose – biochemical, colorimetric, single concentration, confirmation (AID 540281).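 Further: plate controls were DMSO with enzyme for no effect and buffer wells lacking enzyme for full effect.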 To be noted: recombinant SCP-1 catalytic domain, phosphate release, malachite green absorbance; at 20 µM; active compounds read high. An outline of the steps:
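assay system = SCP-1 catalytic fragment (residues 76-261) | timing = Enzyme–substrate reaction 45 min, room temperature | measured by = colorimetric absorbance at 630 nm of released free orthophosphate | also added = Phospho-17-mer peptide substrate | compound dosing = single 20 µM final compound concentration, 1.0% DMSO | medium = Acidic Tris acetate with 10 mM MgCl2 and Tween-20, pH 5.5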
Regarding `O=c1[nH]c(=O)n(CCc2ccc(F)cc2)c(O)c1/C=N/N1CCCCC1`, the inhibition is 34.8% (active). In the case of `COc1ccccc1N=C1SCCCN1C` it was 81.9% (active); in that of `O=C(O)CCn1cc(C=C2C(=O)NC(=S)NC2=O)c(-c2cccc(Br)c2)n1`, 40% (active).
